{"source": "ChEMBL document CHEMBL3868592", "about": "“Analogues of Marine Guanidine Alkaloids Are in Vitro Effective against Trypanosoma cruzi and Selectively Eliminate Leishmania (L.) infantum Intracellular Amastigotes” (J Nat Prod, 2016)", "key": {"Peritoneal macrophage [1]": {"tested_on": "Peritoneal macrophage", "assay": "Antiinflammatory activity in BALB/c mouse peritoneal macrophages assessed as decrease in MCP-1 release at 30 uM after 48 hrs by flow cytometric analysis", "type": "functional", "outline": "(§1)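 Peritoneal macrophages from BALB/c mice seeded at 1.5×10^5 cells/well; after 24 h, infected where applicable with L. infantum spleen-derived amastigotes at 1:10 (macrophage:amastigote). After 24 h, cocultured where applicable with splenocytes at 6:1. Compound added for 48 h. Supernatant cytokines quantified with an inflammatory cytometric bead array by flow cytometry. Sham-treated infected macrophages served as reference.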"}, "Trypanosoma cruzi": {"tested_on": "Trypanosoma cruzi", "assay": "Antitrypanosomal activity against Trypanosoma cruzi Y trypomastigote forms infected in monkey LLC-MK2 cells assessed as reduction in parasite viability after 24 hrs by resazurin assay", "type": "functional, cell-based", "details": "LLC-MK2, 24 h", "outline": "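Y-strain trypomastigotes from LLC-MK2 cultures seeded at 1×10^6/well in RPMI-1640. Compounds up to 150 μM, 24 h at 37 °C, 5% CO2. Viability by resazurin (0.011% in PBS), read at 570 nm against drug-free and cell-free wells; 0.5% DMSO control. IC50 by sigmoidal dose-response curve fitting.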"}, "Leishmania infantum [2]": {"tested_on": "Leishmania infantum", "assay": "Antileishmanial activity against Leishmania infantum MHOM/BR/1972/LD promastigote forms […] assessed as reduction in parasite viability after 48 hrs by MTT assay", "type": "functional", "outline": "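Late-growth-phase promastigotes (passage 5) seeded at 1×10^6/well in M-199. Compounds dissolved in DMSO, tested up to 100 μM, 48 h at 24 °C. Viability by MTT, OD 570 nm, against drug-free (100%) and cell-free blank wells; 0.5% DMSO control. IC50 from sigmoidal dose-response curves; ≥2 independent assays.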"}, "Leishmania infantum [3]": {"tested_on": "Leishmania infantum", "assay": "Antileishmanial activity against Leishmania infantum MHOM/BR/1972/LD amastigote forms infected in BALB/c mouse peritoneal macrophages assessed as reduction in parasite viability after 120 hrs by giemsa staining based light microscopy", "type": "functional", "outline": "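BALB/c peritoneal macrophages seeded at 1×10^5/well for 24 h, then infected with hamster spleen-derived amastigotes (1:10 macrophage:amastigote, 24 h, 37 °C, 5% CO2). Compound exposure for 120 h, highest 100 μM. Cells MeOH-fixed and Giemsa-stained; infected macrophages counted out of 400 cells. IC50 from sigmoidal dose-response; at least two independent assays.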"}, "[4]": {"assay": "Cytotoxicity against mouse NCTC-929 cells assessed as decrease in cell viability after 48 hrs by MTT assay", "type": "toxicity", "outline": "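NCTC clone 929 murine cells seeded at 6×10^4/well. Compound up to 150 μM for 48 h at 37 °C, 5% CO2. Viability read by MTT. CC50 from sigmoidal dose-response; mean of at least two independent experiments.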"}, "[5]": {"assay": "Selectivity index, ratio of CC50 for mouse NCTC-929 cells to IC50 for Leishmania infantum MHOM/BR/1972/LD amastigote forms infected in BALB/c mouse macrophages", "type": "functional"}, "[6]": {"assay": "Selectivity index, ratio of CC50 for mouse NCTC-929 cells to IC50 for Trypanosoma cruzi Y trypomastigote form infected in monkey LLC-MK2 cells", "type": "functional"}, "Leishmania infantum [7]": {"tested_on": "Leishmania infantum", "assay": "Induction of plasma membrane permeability in Leishmania infantum MHOM/BR/1972/LD promastigote form assessed as increase in fluorescence intensity at 57 uM measured every 20 mins for 60 mins by SYTOX green dye based fluorimetric assay relative to control", "type": "functional", "outline": "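Late-growth-phase promastigotes (passage 7) washed in PBS, seeded at 2×10^6/well and loaded with 1 μM SYTOX Green for 15 min at 24 °C. Compound added; fluorescence (ex 485/em 520 nm) read every 20 min over 60 min. 0.1% Triton X-100 defined maximal permeabilization. Background, DMSO, untreated and cell-free controls included. Triplicates.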"}, "Peritoneal macrophage [8]": {"tested_on": "Peritoneal macrophage", "assay": "Antiinflammatory activity in BALB/c mouse peritoneal macrophages infected with Leishmania infantum MHOM/BR/1972/LD amastigote form assessed as decrease in MCP-1 release at 30 uM after 48 hrs by flow cytometric analysis", "type": "functional", "outline": "as §1"}, "Peritoneal macrophage [9]": {"tested_on": "Peritoneal macrophage", "assay": "Antiinflammatory activity in BALB/c mouse peritoneal macrophages assessed as decrease in INF-gamma release at 30 uM after 48 hrs by flow cytometric analysis", "type": "functional", "outline": "as §1"}, "Peritoneal macrophage [10]": {"tested_on": "Peritoneal macrophage", "assay": "Antiinflammatory activity in BALB/c mouse peritoneal macrophages infected with Leishmania infantum MHOM/BR/1972/LD amastigote form assessed as decrease in INF-gamma release at 30 uM after 48 hrs by flow cytometric analysis", "type": "functional", "outline": "as §1"}, "Peritoneal macrophage [11]": {"tested_on": "Peritoneal macrophage", "assay": "Antiinflammatory activity in BALB/c mouse peritoneal macrophages infected with Leishmania infantum MHOM/BR/1972/LD amastigote form cocultivated with splenocytes assessed as decrease in MCP-1 release at 30 uM after 48 hrs by flow cytometric analysis", "type": "functional", "outline": "as §1"}, "Peritoneal macrophage [12]": {"tested_on": "Peritoneal macrophage", "assay": "Antiinflammatory activity in BALB/c mouse peritoneal macrophages infected with Leishmania infantum MHOM/BR/1972/LD amastigote form cocultivated with splenocytes assessed as decrease in INF-gamma release at 30 uM after 48 hrs by flow cytometric analysis", "type": "functional", "outline": "as §1"}, "Splenocyte": {"tested_on": "Splenocyte", "assay": "Antiinflammatory activity in splenocytes (unknown origin) assessed as decrease in MCP1 release at 30 uM after 48 hrs by flow cytometric analysis", "type": "functional, cell-based"}, "Leishmania infantum [13]": {"tested_on": "Leishmania infantum", "assay": "Induction of mitochondrial membrane potential loss in Leishmania infantum MHOM/BR/1972/LD promastigote form at 57 uM incubated for 60 mins by rhodamine-123 dye based fluorimetric assay", "type": "functional", "outline": "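Promastigotes (2×10^6/mL) in HBSS-glucose exposed to compound for 60 min at 25 °C. Rhodamine-123 (0.3 μg/mL) then added, cells washed and resuspended in HBSS-Glc, and fluorescence read at ex 485/em 520 nm. Sodium azide 10 mM as positive control; background, DMSO and untreated controls included. Triplicates.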"}, "Leishmania infantum [14]": {"tested_on": "Leishmania infantum", "assay": "Induction of ROS generation in Leishmania infantum MHOM/BR/1972/LD promastigote form at 57 uM incubated for […] by H2DCF-DA probe based fluorimetric assay relative to sodium azide", "type": "functional", "outline": "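Promastigotes (2 × 10^6/well) washed in HBSS and exposed to compound for 60 min, then loaded with 5 μM H2DCFDA for 15 min. Fluorescence read at ex 485/em 520 nm. Sodium azide (10 mM) served as positive control. Controls were compound background fluorescence, DMSO, untreated promastigotes and cell-free medium. Run in triplicate.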"}, "Peritoneal macrophage [15]": {"tested_on": "Peritoneal macrophage", "assay": "Antiinflammatory activity in BALB/c mouse peritoneal macrophages co-cultivated with splenocytes assessed as decrease in INF-gamma release at 30 uM after 48 hrs by flow cytometric analysis", "type": "functional", "outline": "as §1"}, "Peritoneal macrophage [16]": {"tested_on": "Peritoneal macrophage", "assay": "Antiinflammatory activity in BALB/c mouse peritoneal macrophages co-cultivated with splenocytes assessed as decrease in MCP-1 release at 30 uM after 48 hrs by flow cytometric analysis", "type": "functional", "outline": "as §1"}}, "note": "The source made the active and inactive calls. The calls are words filed in the database; no cut-off is given here."}
{"smiles": "C[C@@H]1C[C@@H]2CC[C@@H]3C[C@H](CCCCOCc4ccccc4)NC(=[NH+]1)N32.F[B-](F)(F)F", "values": [{"measurement": "Activity", "setting": "Peritoneal macrophage [1]", "value": "Active"}, {"measurement": "IC50", "setting": "Trypanosoma cruzi", "value": 41, "unit": "µM"}, {"measurement": "IC50", "setting": "Leishmania infantum [2]", "value": 57, "unit": "µM"}, {"measurement": "IC50", "setting": "Leishmania infantum [3]", "value": 5, "unit": "µM"}, {"measurement": "CC50 at 48 h", "setting": "[4]", "value": 138, "unit": "µM"}, {"measurement": "Ratio CC50/IC50", "setting": "[5]", "value": 25}, {"measurement": "Ratio CC50/IC50", "setting": "[6]", "value": 3}, {"measurement": "Activity", "setting": "Leishmania infantum [7]", "value": 25, "unit": "%"}, {"measurement": "Activity", "setting": "Peritoneal macrophage [8]", "value": "Active"}, {"measurement": "Activity", "setting": "Peritoneal macrophage [9]", "value": "Active"}, {"measurement": "Activity", "setting": "Peritoneal macrophage [10]", "value": "Active"}, {"measurement": "Activity", "setting": "Peritoneal macrophage [11]", "value": "Active"}, {"measurement": "Activity", "setting": "Peritoneal macrophage [12]", "value": "Active"}, {"measurement": "Activity", "setting": "Splenocyte", "value": "Active"}, {"measurement": "Activity", "setting": "Leishmania infantum [13]", "value": 70, "unit": "%"}, {"measurement": "fold change (FC)", "setting": "Leishmania infantum [14]", "value": 3}, {"measurement": "Activity", "setting": "Peritoneal macrophage [15]", "value": "Active"}, {"measurement": "Activity", "setting": "Peritoneal macrophage [16]", "value": "Active"}]}
